Assay results as given in ChEMBL document CHEMBL2331536, “Indenoindolone derivatives as topoisomerase II-inhibiting anticancer agents” (Bioorg Med Chem Lett, 2013).
Calls of active or inactive are those of the source. The calls are words filed in the database; no cut-off is given here.

Columns and labels:
[1] = molecular target: T1, DNA topoisomerase 1 (Homo sapiens) (UniProt P11387); test: Inhibition of human DNA topoisomerase 1 assessed as effect on relaxation of negatively super colied DNA at 100 uM incubated for 30 mins at 37 degC by agarose-gel electrophoresis
T1 sequence (whole entry): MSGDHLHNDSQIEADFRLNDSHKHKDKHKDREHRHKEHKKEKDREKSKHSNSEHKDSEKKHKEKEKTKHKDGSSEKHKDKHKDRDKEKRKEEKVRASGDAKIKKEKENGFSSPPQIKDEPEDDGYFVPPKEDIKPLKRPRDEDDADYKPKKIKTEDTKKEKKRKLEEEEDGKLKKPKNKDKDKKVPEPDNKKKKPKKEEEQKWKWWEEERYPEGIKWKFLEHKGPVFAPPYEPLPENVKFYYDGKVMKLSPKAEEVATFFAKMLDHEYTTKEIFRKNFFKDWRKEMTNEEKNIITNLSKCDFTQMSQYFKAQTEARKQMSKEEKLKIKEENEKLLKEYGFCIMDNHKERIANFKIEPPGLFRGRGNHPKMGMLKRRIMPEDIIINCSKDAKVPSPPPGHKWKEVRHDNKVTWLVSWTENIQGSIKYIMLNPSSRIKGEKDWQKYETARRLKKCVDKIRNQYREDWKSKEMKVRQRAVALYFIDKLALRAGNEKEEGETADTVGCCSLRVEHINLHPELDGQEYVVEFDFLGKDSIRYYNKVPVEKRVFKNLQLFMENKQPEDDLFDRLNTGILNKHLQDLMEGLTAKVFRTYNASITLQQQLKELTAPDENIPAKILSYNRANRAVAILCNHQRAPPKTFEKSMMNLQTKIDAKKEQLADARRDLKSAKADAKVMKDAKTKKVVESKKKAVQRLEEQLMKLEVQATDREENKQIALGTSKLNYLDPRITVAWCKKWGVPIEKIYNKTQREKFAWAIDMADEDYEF
Outline: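 Negatively supercoiled DNA treated with human topoisomerase I plus test agent or 100 µM camptothecin, 37 °C, 30 min. Relaxation judged on 1% agarose gel electrophoresis in TAE buffer.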

HEK293 = test: Cytotoxicity against HEK293 cells after 48 hrs by MTT assay; type: functional; conditions: Homo sapiens, HEK293, 48 h; read-out: LC50 (the source's name)
Outline: (§1)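 HEK-293 (ATCC CRL-1573) or normal monkey kidney Vero (ATCC CCL-81) cells were plated, then exposed to a range of compound concentrations for 48 h. MTT was added, and the formazan was dissolved in detergent solution and read at 570 nm. LC50 is the concentration giving 50% cell death. Data are the mean SD of three separate experiments.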

Nucleic Acid = test: Induction of DNA intercalation in negatively Escherichia coli super coiled small circular plasmid DNA assessed as retradation of DNA migration at 100 uM incubated for 20 mins at 37 degC by agarose-gel electrophoresis; type: nucleic-acid assay
Outline: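 250 ng negatively supercoiled small circular plasmid DNA (from E. coli) incubated with test agent or ethidium bromide, 37 °C, 20 min. Products resolved on 1% agarose gel in TAE buffer.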

[2] = Cytotoxicity against african green monkey Vero cells after 48 hrs by MTT assay; type: cell-based; conditions: chlorocebus sabaeus, read-out: LC50; outline: as §1
[3] = molecular target: DNA topoisomerase 2-alpha (Homo sapiens) (UniProt P11388); test: Inhibition of human topoisomerase 2alpha at 100 uM incubated for 30 mins at 37 degC by agarose-gel electrophoresis based ATP-dependent kDNA decatenation assay
Outline: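 Commercial topoisomerase drug-screening kit, in vitro ATP-dependent assay. kDNA treated with hTopoIIα plus test agent or 100 µM etoposide, 37 °C, 30 min. Run on 1% agarose gel in TAE buffer; decatenated product quantified.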

Sequence of DNA topoisomerase 2-alpha (Homo sapiens) (P11388 whole entry): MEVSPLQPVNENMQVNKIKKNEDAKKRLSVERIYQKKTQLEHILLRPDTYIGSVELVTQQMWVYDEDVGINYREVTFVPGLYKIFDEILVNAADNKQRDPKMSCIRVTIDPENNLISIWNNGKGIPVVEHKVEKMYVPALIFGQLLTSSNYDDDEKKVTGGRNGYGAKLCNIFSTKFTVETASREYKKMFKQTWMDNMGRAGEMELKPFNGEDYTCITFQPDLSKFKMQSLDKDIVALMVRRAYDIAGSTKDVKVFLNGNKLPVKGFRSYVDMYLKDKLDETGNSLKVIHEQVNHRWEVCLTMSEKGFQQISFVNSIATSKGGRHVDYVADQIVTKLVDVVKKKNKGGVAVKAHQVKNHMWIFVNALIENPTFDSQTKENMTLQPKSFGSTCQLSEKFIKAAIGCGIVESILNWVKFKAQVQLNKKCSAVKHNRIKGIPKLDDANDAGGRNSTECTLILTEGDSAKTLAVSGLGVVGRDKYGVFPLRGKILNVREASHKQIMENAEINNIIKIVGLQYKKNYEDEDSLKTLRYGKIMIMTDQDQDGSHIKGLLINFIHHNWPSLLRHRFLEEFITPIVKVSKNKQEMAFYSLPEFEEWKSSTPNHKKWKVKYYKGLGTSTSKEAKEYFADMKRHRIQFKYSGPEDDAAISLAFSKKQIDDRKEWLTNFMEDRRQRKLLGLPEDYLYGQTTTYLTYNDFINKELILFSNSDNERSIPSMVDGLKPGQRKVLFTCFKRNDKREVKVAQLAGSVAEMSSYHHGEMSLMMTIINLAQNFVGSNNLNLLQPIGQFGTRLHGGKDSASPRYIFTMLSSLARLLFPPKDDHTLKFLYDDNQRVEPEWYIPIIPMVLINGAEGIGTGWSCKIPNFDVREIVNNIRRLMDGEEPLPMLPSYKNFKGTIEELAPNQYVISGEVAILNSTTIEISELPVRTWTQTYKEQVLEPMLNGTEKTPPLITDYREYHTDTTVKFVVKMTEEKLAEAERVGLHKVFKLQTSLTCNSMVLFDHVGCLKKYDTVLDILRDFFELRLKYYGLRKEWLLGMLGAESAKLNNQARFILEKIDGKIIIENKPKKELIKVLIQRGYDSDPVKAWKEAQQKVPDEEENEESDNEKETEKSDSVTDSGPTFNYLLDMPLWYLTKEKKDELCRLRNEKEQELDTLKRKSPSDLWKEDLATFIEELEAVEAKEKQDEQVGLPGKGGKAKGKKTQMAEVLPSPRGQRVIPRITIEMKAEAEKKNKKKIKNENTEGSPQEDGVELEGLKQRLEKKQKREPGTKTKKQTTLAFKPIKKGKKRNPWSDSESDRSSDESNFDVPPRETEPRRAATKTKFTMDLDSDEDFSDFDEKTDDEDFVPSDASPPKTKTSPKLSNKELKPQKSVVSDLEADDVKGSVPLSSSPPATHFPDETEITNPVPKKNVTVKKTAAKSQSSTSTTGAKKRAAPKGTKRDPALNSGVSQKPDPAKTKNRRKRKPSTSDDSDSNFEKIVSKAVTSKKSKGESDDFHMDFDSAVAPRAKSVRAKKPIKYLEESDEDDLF

COc1cc2c(c(OC)c1OC)-c1c(c3ccccc3n1C)C2O (centres undefined)
inhibition [1]: inactive | CC50 (HEK293): 8 µM | Activity (Nucleic Acid): inactive | CC50 at 48 h [2]: 40 µM | inhibition [3]: Active

NC(=S)N/N=C1\c2ccccc2-c2[nH]c3ccccc3c21
inhibition [1]: inactive | CC50 (HEK293): 7 µM | Activity (Nucleic Acid): inactive | CC50 at 48 h [2]: 50 µM | inhibition [3]: Active

COc1ccc(N/N=C2/c3cc(OC)c(OC)cc3-c3c2c2ccccc2n3C)cc1
inhibition [3]: Active

O/N=C1\c2ccccc2-c2[nH]c3ccccc3c21
inhibition [1]: inactive | CC50 (HEK293): 6 µM | Activity (Nucleic Acid): inactive | CC50 at 48 h [2]: 60 µM | inhibition [3]: Active

COc1ccc(N/N=C2\c3ccccc3-c3c2c2ccccc2n3Cc2ccccc2)cc1
inhibition [3]: Active

COc1cc([C@@H]2c3cc4c(cc3[C@@H](O[C@@H]3O[C@@H]5CO[C@@H](C)O[C@H]5[C@H](O)[C@H]3O)[C@H]3COC(=O)[C@H]23)OCO4)cc(OC)c1O [ETOPOSIDE]
CC50 (HEK293): 17 µM | Activity (Nucleic Acid): inactive | CC50 at 48 h [2]: 29 µM

CC[n+]1c(-c2ccccc2)c2cc(N)ccc2c2ccc(N)cc21
Activity (Nucleic Acid): Active

COc1ccc2c(c1)/C(=N\Nc1ccccc1)c1c-2n(C)c2ccccc12
inhibition [3]: Active

COc1ccc(N/N=C2\c3ccccc3-c3c2c2ccccc2n3C)cc1
inhibition [3]: Active

Cn1c2c(c3ccccc31)/C(=N/Nc1ccccc1)c1ccccc1-2
inhibition [3]: Active

Cc1ccc(N/N=C2\c3ccccc3-c3c2c2ccccc2n3C)cc1
inhibition [3]: Active

COc1ccc2c(c1)C(O)c1c-2n(C)c2ccccc12 (centres undefined)
inhibition [1]: inactive | CC50 (HEK293): 4 µM | Activity (Nucleic Acid): inactive | CC50 at 48 h [2]: 30 µM | inhibition [3]: Active

O=C(N/N=C1\c2ccccc2-c2c1c1ccccc1n2Cc1ccccc1)Nc1ccccc1
inhibition [3]: Active

c1ccc(N/N=C2\c3ccccc3-c3[nH]c4ccccc4c32)cc1
inhibition [3]: Active

O/N=C1\c2ccccc2-c2c1c1ccccc1n2Cc1ccccc1
inhibition [3]: Active

O=c1[nH]cc(F)c(=O)[nH]1 [FLUOROURACIL]
CC50 (HEK293): 25 µM

CN1c2ccccc2C2=C(O)c3ccccc3C21 (centres undefined)
inhibition [3]: Active

COc1ccc2c(c1)/C(=N\O)c1c-2n(C)c2ccccc12
inhibition [1]: inactive | CC50 (HEK293): 5 µM | Activity (Nucleic Acid): inactive | CC50 at 48 h [2]: 60 µM | inhibition [3]: Active

COc1ccc2c(c1)c1c(n2C)-c2ccccc2/C1=N\Nc1ccccc1
inhibition [3]: Active

Cn1c2c(c3ccccc31)/C(=N/NC(=O)Nc1ccccc1)c1ccccc1-2
inhibition [3]: Active

COc1ccc(N/N=C2/c3cc(OC)c(OC)c(OC)c3-c3c2c2ccccc2n3C)cc1
inhibition [3]: Active

c1ccc(Cn2c3c(c4ccccc42)/C(=N/Nc2ccccc2)c2ccccc2-3)cc1
inhibition [3]: Active
